Assay results as given in ChEMBL document CHEMBL2331102 (Bioorg Med Chem, 2013).
Converted amounts (≈) assume the structure as drawn.

Assays:
[1] = Selectivity index, ratio of IC50 for rat L6 cells to IC50 for Trypanosoma cruzi Tulahuen TcVI extracellular trypomastigotes forms; format: toxicity, cell-based; conditions: read-out: Ratio IC50
Summary of the method: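 Ratio of the L6 myoblast cytotoxicity IC50 to the IC50 against β-galactosidase-expressing T. cruzi Tulahuen TcVI.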

Trypanosoma cruzi = assay: Antitrypanosomal activity against Trypanosoma cruzi Tulahuen TcVI extracellular trypomastigotes forms transfected with beta-galactosidase gene infected in rat L6 cells assessed as inhibition of parasite growth after 4 days; format: functional, organism-based; conditions: L6, 96 h
Summary of the method: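 L6 rat skeletal myoblasts were infected with extracellular trypomastigotes of β-galactosidase-transfected T. cruzi Tulahuen TcVI. After 48 h to establish infection, compound was added and incubation continued 4 days, exposing trypomastigote and intracellular amastigote forms.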

CYP3A4/5 = CYP3A4/5 (Homo sapiens, UniProt P08684+P20815); assay: Inhibition of CYP3A4/5 in human liver microsomes assessed as reduction in testosterone-beta-hydroxylation; format: ADME, Microsome; conditions: probe testosterone
Summary of the method: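 CYP3A4 inhibition measured as inhibition of testosterone β-hydroxylation, reported as IC50 (µM).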

[2] = Kinetic solubility of the compound at pH 6.5 phosphate buffer by nephelometric analysis; format: physicochemical; conditions: read-out: Kinetic_solubility
Summary of the method: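 Kinetic solubility in phosphate buffer at pH 6.5, determined by nephelometry and reported in µg/mL.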

L6 = assay: Cytotoxicity against rat L6 cells after 72 hrs by Alamar Blue assay; format: cell-based; conditions: L6, 72 h
Summary of the method: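 Counter-screen for cytotoxicity in uninfected L6 rat skeletal muscle myoblasts, with IC50 recorded in µM.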

IC50 (Trypanosoma cruzi)	IC50 (CYP3A4/5)	solubility kinetic [2]	Compound	selectivity ratio [1]	IC50 (L6)
17 nM	–	–	Cc1noc(N2CCN(C(c3cccnc3)c3ccc(C(F)(F)F)cc3F)CC2)n1 (centres undefined)	> 100	–
110 nM	3600 nM	12.5 µg/mL (≈ 34.2 µM)	CS(=O)(=O)N1CCN(C(c2ccc(Cl)cc2)c2cccnc2)CC1 (centres undefined)	> 100	> 100000 nM
36 nM	2800 nM	50 µg/mL (≈ 116 µM)	Cc1csc(C(=O)N2CCN(C(c3cccnc3)c3ccc(Cl)cc3F)CC2)n1 (centres undefined)	> 100	93000 nM
30 nM	2300 nM	12.5 µg/mL (≈ 30.8 µM)	CC(C)(C)C(=O)N1CCN(C(c2ccc(C(F)(F)F)cc2)c2cccnc2)CC1 (centres undefined)	> 100	–
7 nM	–	–	CC(C)c1ccc(NC(=O)N2CCN(C(c3cncnc3)c3ccc(Cl)cc3F)CC2)cc1 (centres undefined)	> 100	–
> 1000 nM	–	–	O=C(NC1CC1)N1CCN(C(c2ccc(C(F)(F)F)cc2)c2cccnc2)CC1 (centres undefined)	> 100	> 100000 nM
78 nM	–	–	Fc1cc(Cl)ccc1C(c1cncnc1)N1CCN(c2ccccc2)CC1 (centres undefined)	> 100	–
171 nM	–	–	O=C(C1CC1)N1CCN(C(c2cncnc2)c2ccc(Cl)cc2F)CC1 (centres undefined)	> 100	> 100000 nM
9 nM	1900 nM	< 1.6 µg/mL	O=S(=O)(c1ccccc1)N1CCN(C(c2ccc(Cl)cc2)c2cccnc2)CC1 (centres undefined)	> 100	–
26 nM	1800 nM	50 µg/mL (≈ 134 µM)	O=C(C1CC1)N1CCN(C(c2cccnc2)c2ccc(Cl)cc2F)CC1 (centres undefined)	> 100	> 100000 nM
120 nM	–	–	CN(C)C(=O)N1CCN(C(c2ccc(Cl)cc2)c2cccnc2)CC1 (centres undefined)	> 100	> 100000 nM
34 nM	–	–	Clc1ccc(C(c2cccnc2)N2CCN(c3ccccc3)CC2)cc1 (centres undefined)	> 100	–
19 nM	1000 nM	12.5 µg/mL (≈ 32.1 µM)	CC(C)(C)C(=O)N1CCN(C(c2cccnc2)c2ccc(Cl)cc2F)CC1 (centres undefined)	> 100	–
1150 nM	–	–	O=C(Cn1ccnc1[N+](=O)[O-])NCc1ccccc1 [BENZNIDAZOLE]	–	> 100000 nM
18 nM	–	–	Fc1cc(Cl)ccc1C(c1cccnc1)N1CCN(c2ccccc2)CC1 (centres undefined)	> 100	–
513 nM	–	–	Cc1csc(C(=O)N2CCN(C(c3ccc(C#N)cc3)c3cccnc3)CC2)n1 (centres undefined)	> 100	> 100000 nM
365 nM	–	–	CS(=O)(=O)N1CCN(C(c2ccc(C#N)cc2)c2cccnc2)CC1 (centres undefined)	> 100	> 100000 nM
22 nM	–	–	O=C(Nc1ccc(Cl)cc1)N1CCN(C(c2ccc(Cl)cc2)c2cncnc2)CC1 (centres undefined)	> 100	–
24 nM	3900 nM	12.5 µg/mL (≈ 29.5 µM)	CC(C)(C)C(=O)N1CCN(C(c2cccnc2)c2ccc(C(F)(F)F)cc2F)CC1 (centres undefined)	> 100	–
6 nM	–	–	O=C(Nc1ccccc1)N1CCN(C(c2cccnc2)c2ccc(Cl)cc2F)CC1 (centres undefined)	> 100	–
10 nM	–	–	O=S(=O)(C1CCCCC1)N1CCN(C(c2ccc(Cl)cc2)c2cccnc2)CC1 (centres undefined)	> 100	–
20 nM	–	–	COc1ccccc1N1CCN(C(c2ccc(Cl)cc2)c2cccnc2)CC1 (centres undefined)	> 100	–
240 nM	7400 nM	> 100 µg/mL	CC(=O)N1CCN(C(c2ccc(Cl)cc2)c2cccnc2)CC1 (centres undefined)	> 100	> 100000 nM
> 1000 nM	–	–	N#Cc1ccc(C(c2cccnc2)N2CCN(C(=O)NC3CC3)CC2)cc1 (centres undefined)	> 100	> 100000 nM
65 nM	–	–	COc1ccccc1N1CCN(C(c2cncnc2)c2ccc(Cl)cc2F)CC1 (centres undefined)	> 100	–
24 nM	2900 nM	12.5 µg/mL (≈ 30.7 µM)	CC(C)(C)OC(=O)N1CCN(C(c2cncnc2)c2ccc(Cl)cc2F)CC1 (centres undefined)	> 100	–

IC50 (Trypanosoma cruzi)	IC50 (CYP3A4/5)	solubility kinetic [2]	Compound	selectivity ratio [1]	IC50 (L6)
769 nM	–	–	CS(=O)(=O)N1CCN(C(c2ccc(C(F)(F)F)cc2)c2cncnc2)CC1 (centres undefined)	> 100	> 100000 nM
880 nM	–	–	CS(=O)(=O)N1CCN(C(c2ccc(Cl)cc2)c2cncnc2)CC1 (centres undefined)	> 100	> 100000 nM
28 nM	3900 nM	6.3 µg/mL (≈ 15.1 µM)	O=C(C1CCCCC1)N1CCN(C(c2cccnc2)c2ccc(Cl)cc2F)CC1 (centres undefined)	> 100	–
8 nM	600 nM	< 1.6 µg/mL	O=S(=O)(c1ccccc1)N1CCN(C(c2cccnc2)c2ccc(Cl)cc2F)CC1 (centres undefined)	> 100	42000 nM
281 nM	–	–	N#Cc1ccc(C(c2cccnc2)N2CCN(C(=O)C3CC3)CC2)cc1 (centres undefined)	> 100	> 100000 nM
50 nM	–	–	N#Cc1ccc(C(c2cccnc2)N2CCN(c3nccs3)CC2)cc1 (centres undefined)	> 100	> 100000 nM
81 nM	7000 nM	25 µg/mL (≈ 64 µM)	CC(C)(C)C(=O)N1CCN(C(c2cncnc2)c2ccc(Cl)cc2F)CC1 (centres undefined)	> 100	> 100000 nM
28 nM	1000 nM	25 µg/mL (≈ 59.9 µM)	CS(=O)(=O)N1CCN(C(c2cccnc2)c2ccc(C(F)(F)F)cc2F)CC1 (centres undefined)	> 100	–
28 nM	–	–	COc1ccccc1N1CCN(C(c2ccc(OC(C)C)cc2)c2cccnc2)CC1 (centres undefined)	> 100	–
70 nM	–	–	O=C(c1ccccc1)N1CCN(C(c2cccnc2)c2ccc(Cl)cc2F)CC1 (centres undefined)	> 100	–
254 nM	–	–	CC(C)(C)C(=O)N1CCN(C(c2ccc(C#N)cc2)c2cccnc2)CC1 (centres undefined)	> 100	> 100000 nM
9 nM	–	–	O=C(Nc1ccccc1)N1CCN(C(c2ccc(Cl)cc2)c2cccnc2)CC1 (centres undefined)	> 100	–
18 nM	–	–	CC(C)c1ccc(S(=O)(=O)N2CCN(C(c3cncnc3)c3ccc(Cl)cc3F)CC2)cc1 (centres undefined)	> 100	> 100000 nM
28 nM	810 nM	12.5 µg/mL (≈ 31.7 µM)	CC(C)S(=O)(=O)N1CCN(C(c2ccc(Cl)cc2)c2cccnc2)CC1 (centres undefined)	> 100	> 100000 nM
77 nM	–	–	CS(=O)(=O)N1CCN(C(c2ccc(C(F)(F)F)cc2)c2cccnc2)CC1 (centres undefined)	> 100	> 100000 nM
24 nM	–	–	O=S(=O)(c1ccc(Cl)cc1)N1CCN(C(c2ccc(Cl)cc2)c2cccnc2)CC1 (centres undefined)	> 100	–
20 nM	1900 nM	3.1 µg/mL (≈ 7.64 µM)	CC(C)(C)OC(=O)N1CCN(C(c2cccnc2)c2ccc(Cl)cc2F)CC1 (centres undefined)	> 100	–
240 nM	25000 nM	3.1 µg/mL (≈ 7.24 µM)	COc1ccccc1N1CCN(C(c2ccc(C(F)(F)F)cc2)c2cnccn2)CC1 (centres undefined)	> 100	–
68 nM	–	–	O=C(c1ccccc1)N1CCN(C(c2ccc(Cl)cc2)c2cccnc2)CC1 (centres undefined)	> 100	–
26 nM	–	–	Fc1cc(Cl)ccc1C(c1cccnc1)N1CCN(c2ncccn2)CC1 (centres undefined)	> 100	–
10 nM	300 nM	3.1 µg/mL (≈ 6.73 µM)	O=C(Nc1ccc(Cl)cc1)N1CCN(C(c2cncnc2)c2ccc(Cl)cc2F)CC1 (centres undefined)	> 100	–
25 nM	5600 nM	25 µg/mL (≈ 59.7 µM)	CS(=O)(=O)N1CCN(C(c2cncnc2)c2ccc(C(F)(F)F)cc2F)CC1 (centres undefined)	> 100	> 100000 nM
12 nM	–	–	CC(C)c1ccc(S(=O)(=O)N2CCN(C(c3ccc(Cl)cc3)c3cccnc3)CC2)cc1 (centres undefined)	> 100	–
17 nM	–	–	CC(C)(C)OC(=O)N1CCN(C(c2ccc(C(F)(F)F)cc2)c2cccnc2)CC1 (centres undefined)	> 100	–
54 nM	6900 nM	50 µg/mL (≈ 123 µM)	CC(C)(C)NC(=O)N1CCN(C(c2cncnc2)c2ccc(Cl)cc2F)CC1 (centres undefined)	> 100	> 100000 nM
35 nM	–	–	CC(C)Oc1ccc(C(c2cccnc2)N2CCN(C(=O)C(C)C)CC2)cc1 (centres undefined)	> 100	> 100000 nM

Compound	IC50 (Trypanosoma cruzi)	IC50 (CYP3A4/5)	solubility kinetic [2]	selectivity ratio [1]	IC50 (L6)
O=C(Oc1ccccc1)N1CCN(C(c2cccnc2)c2ccc(Cl)cc2F)CC1 (centres undefined)	5 nM	–	–	> 100	–
O=C(Oc1ccccc1)N1CCN(C(c2ccc(Cl)cc2)c2cccnc2)CC1 (centres undefined)	8 nM	–	–	> 100	–
